According to ChEMBL document CHEMBL4028889 (2017):
Active and inactive are the calls of the source. No cut-off for these calls is given here.

Assays:
[1] = system: PC-12; assay: Induction of autophagy in rat PC12 cells assessed as increase in beclin 1 expression after 24 hrs by Western blot method; type: functional, cell-based
How it was run: (§1)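 PC12 lysates were taken after 24 h of compound treatment. 50 μg protein was run on 10% SDS gel and transferred to nitrocellulose. Blots were blocked in 5% BSA, probed overnight at 4 °C with beclin 1 (1:2000) and actin (1:5000), then HRP secondary. Chemiluminescence was quantified by densitometry.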

[2] = system: PC-12; assay: Induction of autophagy in rat PC12 cells after 48 hrs by MDC staining-based flow cytometric method; type: functional, cell-based
How it was run: (§2)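 PC12 cells were treated for 48 h and then stained with 0.5 mM monodansylcadaverine for 30 min at 37 °C. Trypsinized cells were pooled with floating cells and resuspended in PBS/1% FBS. 10000 cells were read by flow cytometry in the FITC channel after gating out debris. MDC staining is expressed relative to vehicle.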

[3] = system: PC-12; assay: Neuroprotective activity against etoposide-induced apoptosis in rat PC12 cells assessed as increase in Bcl2/Bax ratio at 3 uM pretreated for 4 hrs followed by etoposide challenge measured after 48 hrs by Western blot method; type: functional, cell-based
How it was run: (§3)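 PC12 cells were pretreated 4 h with compound before etoposide and lysed after 24 or 48 h. 50 μg protein was run on 10% SDS gel and blotted. Probes were Bcl-2 (1:1000), Bax (1:500) and actin, with HRP chemiluminescence and densitometric Bcl-2/Bax ratio. n = 2, mean ± SEM.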

[4] = system: PC-12; assay: Neuroprotective activity against etoposide-induced apoptosis in rat PC12 cells assessed as cell viability at 0.1 uM pretreated for 4 hrs followed by etoposide challenge measured after 48 hrs by PrestoBlue assay relative to control; type: functional; conditions: read-out: Activity
How it was run: (§4)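 PC12 cells were plated at 50000/well on collagen-coated plates and left overnight. They were pretreated 4 h with compound, then given 15 μg/mL etoposide. Viability was read at 48 h by PrestoBlue (ex 560/em 590 nm). n = 3, mean ± SEM, as % viability.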

[5] = system: PC-12; assay: Neuroprotective activity against etoposide-induced apoptosis in rat PC12 cells assessed as cell viability at 3 uM pretreated for 4 hrs followed by etoposide challenge measured after 48 hrs by PrestoBlue assay (reference value: 52.13 +/- 1.13%); type: functional; conditions: read-out: Activity; how it was run: as §4
[6] = system: IMR90-c4; assay: Neuroprotective activity against etoposide-induced apoptosis in human IMR90-c4 cells assessed as increase in cell viability at 3 to 30 uM pretreated for 4 hrs followed by etoposide challenge measured after 36 hrs by PrestoBlue assay; type: functional, cell-based
How it was run: (§5)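 IMR90-c4 iPSC-derived neurons were plated at 16000 cells/well on poly-D-lysine/laminin and matured. They were pretreated 4 h with compound, then given 15 μg/mL etoposide. Viability was read at 36 h by PrestoBlue fluorescence (ex 560/em 590 nm).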

[7] = system: PC-12; assay: Neuroprotective activity against etoposide-induced apoptosis in rat PC12 cells assessed as increase in cell viability at 0.1 uM pretreated for 4 hrs followed by etoposide challenge measured after 48 hrs by PrestoBlue assay relative to control; type: functional, cell-based; how it was run: as §4
[8] = Neuroprotective activity against etoposide-induced apoptosis in human IMR90-c4 cells assessed as increase in cell viability at 3 uM pretreated for 4 hrs followed by etoposide challenge measured after 36 hrs by PrestoBlue assay relative to control; type: functional; how it was run: as §5
[9] = system: PC-12; assay: Induction of autophagy in rat PC12 cells at 3 uM after 48 hrs by MDC staining-based flow cytometric method relative to control; type: functional; how it was run: as §2
[10] = system: PC-12; assay: Neuroprotective activity against etoposide-induced apoptosis in rat PC12 cells assessed as cell viability at 0.3 uM pretreated for 4 hrs followed by etoposide challenge measured after 48 hrs by PrestoBlue assay relative to control; type: functional; conditions: read-out: Activity; how it was run: as §4
[11] = system: PC-12; assay: Neuroprotective activity against H2O2-induced apoptosis in rat PC12 cells assessed as increase in cell viability at 1 to 30 uM after 4 hrs by PrestoBlue assay; type: functional, cell-based
How it was run: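 PC12 cells were exposed to 400 μM H2O2 with compounds at 1–30 μM. Viability was measured after 4 h with PrestoBlue.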

[12] = system: PC-12; assay: Neuroprotective activity in rat PC12 cells assessed as decrease in H2O2-induced reactive oxygen species generation at 10 uM by CellROX/DAPI-blue staining-based fluorescence microscopic method; type: functional, cell-based
How it was run: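 PC12 cells were grown in RPMI with 10% horse serum and 5% FBS on collagen-coated plates. ROS was induced with H2O2 and cells exposed to compound. Staining used CellROX green plus DAPI, imaged by fluorescence microscopy at 40×.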

[13] = target: T1, Glutamate [NMDA] receptor (Homo sapiens) (UniProt Q05586+Q12879+Q13224+O15399+O60391+Q14957+Q8TCU5); assay: Antagonist activity at NMDA receptor in human IMR90-c4 cells assessed as decrease in NMDA-mediated reduction in cell viability at 0.1 to 30 uM by PrestoBlue assay; type: cell-based
How it was run: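 Neurons differentiated from IMR90-c4 iPSCs over roughly 21 days, then challenged with 500 μM NMDA. Viability was read with PrestoBlue. n = 1 with 4 technical replicates; % viability given as mean ± SEM.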

[14] = system: PC-12; assay: Neuroprotective activity against etoposide-induced apoptosis in rat PC12 cells assessed as increase in Bcl2/Bax ratio at 3 uM pretreated for 4 hrs followed by etoposide challenge measured after 24 hrs by Western blot method; type: functional; how it was run: as §3
[15] = system: IMR90-c4; assay: Neuroprotective activity against etoposide-induced apoptosis in human IMR90-c4 cells assessed as increase in cell viability at 0.1 to 3 uM pretreated for 4 hrs followed by etoposide challenge measured after 36 hrs by PrestoBlue assay; type: functional, cell-based; how it was run: as §5
[16] = system: IMR-90; assay: Neuroprotective activity against etoposide-induced apoptosis in human IMR90-c4 cells assessed as increase in cell viability at 0.1 uM pretreated for 4 hrs followed by etoposide challenge measured after 36 hrs by PrestoBlue assay relative to control; type: functional; how it was run: as §5
[17] = system: PC-12; assay: Induction of autophagy in rat PC12 cells assessed as increase in beclin 1 expression at 0.1 uM after 24 hrs by Western blot method relative to control; type: functional; how it was run: as §1
[18] = system: PC-12; assay: Neuroprotective activity against etoposide-induced apoptosis in rat PC12 cells assessed as increase in Bcl2/Bax ratio at 0.1 uM pretreated for 4 hrs followed by etoposide challenge measured after 48 hrs by Western blot method; type: functional, cell-based; how it was run: as §3
[19] = system: PC-12; assay: Neuroprotective activity against etoposide-induced apoptosis in rat PC12 cells assessed as increase in Bcl2/Bax ratio at 0.1 uM pretreated for 4 hrs followed by etoposide challenge measured after 24 hrs by Western blot method; type: functional; how it was run: as §3
[20] = Neuroprotective activity against etoposide-induced apoptosis in human IMR90-c4 cells assessed as cell viability at 3 uM pretreated for 4 hrs followed by etoposide challenge measured after 36 hrs by PrestoBlue assay relative to control; type: functional; conditions: read-out: Activity; how it was run: as §5
[21] = system: PC-12; assay: Induction of autophagy in rat PC12 cells assessed as increase in beclin 1 expression at 3 uM after 24 hrs by Western blot method relative to control; type: functional; how it was run: as §1
[22] = system: PC-12; assay: Induction of autophagy in rat PC12 cells at 10 uM after 48 hrs by MDC staining-based flow cytometric method relative to control; type: functional; how it was run: as §2
[23] = system: PC-12; assay: Induction of autophagy in rat PC12 cells assessed as increase in beclin 1 expression at 10 uM after 24 hrs by Western blot method relative to control; type: functional; how it was run: as §1
[24] = target: T1, Glutamate [NMDA] receptor (Homo sapiens); assay: Antagonist activity at NMDA receptor in human IMR90-c4 cells assessed as decrease in NMDA-mediated reduction in cell viability at 0.1 to 10 uM by PrestoBlue assay; type: cell-based
How it was run: (§6)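 IMR90-c4 iPSCs differentiated to neurons (NSC, NPC, then 21 days maturation on poly-D-lysine/laminin). Neurons challenged with 500 μM NMDA. Viability read with PrestoBlue. n = 1 with 4 technical replicates, mean ± SEM.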

[25] = target: T1, Glutamate [NMDA] receptor (Homo sapiens); assay: Antagonist activity at NMDA receptor in human IMR90-c4 cells assessed as decrease in NMDA-mediated reduction in cell viability at 30 uM by PrestoBlue assay; type: cell-based; how it was run: as §6
[26] = system: SH-SY5Y; assay: Neuroprotective activity against etoposide-induced apoptosis in human SH-SY5Y cells assessed as cell viability at 3 uM pretreated for 4 hrs followed by etoposide challenge measured after 12 to 48 hrs by PrestoBlue assay relative to control; type: functional; conditions: read-out: Activity
How it was run: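 SH-SY5Y cells were plated at 50000/well and left overnight at 37 °C, 5% CO2. They were pretreated 4 h with compound, then given etoposide; methods give 5 μg/mL read at 48 h, while the legend states 5 μM for 12 h. PrestoBlue fluorescence (ex 560/em 590 nm).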

[27] = system: IMR90-c4; assay: Neuroprotective activity against etoposide-induced apoptosis in human IMR90-c4 cells assessed as increase in cell viability at 10 to 30 uM pretreated for 4 hrs followed by etoposide challenge measured after 36 hrs by PrestoBlue assay; type: functional, cell-based
How it was run: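 Neurons derived from IMR90-c4 iPSCs were seeded at 16000 cells/well on poly-D-lysine/laminin and matured at 37 °C, 5% CO2. Compound pretreatment lasted 4 h before 15 μg/mL etoposide. PrestoBlue fluorescence (ex 560/em 590 nm) was read after 36 h.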

CCOC(=O)Nc1ccc(NCc2ccc(OC(F)(F)F)cc2)nc1N
Activity [1]: Dose-dependent effect
Activity [2]: Dose-dependent effect
Activity [3]: inactive
viability at 0.1 µM [4]: 77%
viability at 3 µM [5]: 80.6%
Activity [6]: Active

CCCCCCOC(=O)Nc1ccc(NCc2ccc(F)cc2)nc1N
viability at 3 µM [5]: 78.5%

CCOC(=O)Nc1ccc(NCCc2ccc(F)cc2)nc1N
viability at 3 µM [5]: 59.3%

CCOC(=O)Nc1cnc(NCc2ccc(F)cc2)cc1C
viability at 3 µM [5]: 53.8%

CCOC(=O)Nc1ccc(NCc2ccc(SC(F)(F)F)cc2)nc1N
Activity [7]: Active
Activity [2]: Dose-dependent effect
Activity [8]: 71%
Activity [3]: inactive
fold change (FC) [9]: 8
viability at 0.3 µM [10]: 93%

CCOC(=O)Nc1ccc(NCc2ccccc2C(F)(F)F)nc1N
viability at 3 µM [5]: 82.8%

Nc1nc(NCc2ccc(F)cc2)ccc1NC(=O)OCc1ccccc1
Activity [7]: Active
Activity [11]: inactive
Activity [8]: 79%
Activity [12]: inactive
Activity [3]: Active
fold change (FC) [9]: 3
viability at 3 µM [5]: 81.2%
inhibition [13]: inactive
Activity [6]: Active

C=CCOC(=O)Nc1ccc(NCc2ccc(F)cc2)nc1N
Activity [11]: inactive
Activity [12]: inactive
Activity [3]: inactive
Activity [14]: 150%
fold change (FC) [9]: 2
viability at 3 µM [5]: 84.9%
inhibition [13]: inactive

CCOC(=O)Nc1ccc(NCc2ccc(C(F)(F)F)cc2)nc1N
Activity [15]: Active
Activity [1]: Dose-dependent effect
Activity [16]: 75 - 76%
Activity [2]: Dose-dependent effect
Activity [11]: inactive
Activity [17]: 18%
Activity [3]: inactive
Activity [14]: 232%
Activity [18]: inactive
viability at 0.1 µM [4]: 84%
viability at 3 µM [5]: 68.4%
inhibition [13]: inactive
Activity [19]: 159%

Nc1nc(NCc2ccc(F)cc2)ccc1NC(=O)OCCCl
viability at 3 µM [5]: 53.9%

CCOC(=O)Nc1ccc(NCc2ccccc2)nc1
viability at 3 µM [5]: 67.5%

CCOC(=O)Nc1ccc(OCc2ccc(C(F)(F)F)cc2)nc1N
Activity [1]: Dose-dependent effect
Activity [3]: inactive
viability at 3 µM [20]: 65%

CCOC(=O)Nc1ccc(NCc2ccc(Cl)cc2)nc1N
Activity [21]: -20%
Activity [2]: Dose-dependent effect
Activity [11]: inactive
Activity [3]: inactive
Activity [14]: inactive
fold change (FC) [9]: >5
viability at 3 µM [5]: 64.3%
inhibition [13]: inactive
fold change (FC) [22]: >12
Activity [23]: 104%

CCOC(=O)Nc1ccc(NCc2ccc(C(F)(F)F)nc2)nc1N
viability at 0.1 µM [4]: 74%
viability at 3 µM [5]: 81.6%

CCCOC(=O)Nc1ccc(NCc2ccc(F)cc2)nc1N
viability at 3 µM [5]: 46.7%

CCOC(=O)Nc1ccc(NCc2ccc(C)cc2)nc1
viability at 3 µM [5]: 64.3%

CCOC(=O)Nc1ccc(NCc2ccc(F)cc2)nc1N [FLUPIRTINE]
inhibition [24]: inactive
Activity [21]: 32%
inhibition [25]: Active
Activity [11]: Active
Activity [12]: Active
Activity [3]: inactive
Activity [14]: 68%
viability at 3 µM [20]: 70%
fold change (FC) [9]: 2
viability at 3 µM [5]: 79.5%
viability at 3 µM [26]: 69%
fold change (FC) [22]: 8
Activity [6]: Active

CCOC(=O)Nc1ccc(NCc2ccc(C)cc2)nc1N
viability at 3 µM [5]: 136%

CCOC(=O)Nc1ccc(NCc2ccc(F)cc2)cc1N [EZOGABINE]
inhibition [24]: inactive
inhibition [25]: Active
Activity [11]: Active
Activity [27]: Active
Activity [12]: Active
Activity [3]: inactive
Activity [14]: 64%
fold change (FC) [9]: 2
